Calls of active or inactive are those of the source. No cut-off for these calls is given here.
Columns and labels:
Format in all cases: functional, cell-based
C2C12 [1] = experiment: Induction of cell differentiation in mouse C2C12 cells assessed as myotube formation at 5 uM
Procedure, shortened: (§1)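 C2C12 myoblasts grown 2 days in growth medium to about 70% confluence, then differentiation induced by serum reduction in differentiation medium containing compound at 5 µM final (from 20 mM DMSO stock). Controls received equal DMSO. Incubation at 37 °C for 7 days, medium changed at days 3 and 5. Myotube morphology was photographed under the microscope at 3, 5 and 7 days. Duplicates, four controls.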

C2C12 [2] = experiment: Induction of cell differentiation in mouse C2C12 cells assessed as myotube formation at 5 uM after 7 days; procedure, shortened: as §1
C2C12 [3] = experiment: Induction of cell differentiation in mouse C2C12 cells assessed as myotube formation at 5 uM after 5 days; procedure, shortened: as §1
C2C12 [4] = experiment: Induction of cell differentiation in mouse C2C12 cells assessed as myotube formation at 5 uM after 3 days; procedure, shortened: as §1

| Structure (SMILES) | Activity (C2C12 [1]) | further results |
| --- | --- | --- |
| c1ccc(CN(c2ccccc2)c2ncc(-c3cccs3)s2)cc1 | Active | Activity (C2C12 [2]): Active; Activity (C2C12 [3]): Active; Activity (C2C12 [4]): Active |
| c1ccc(CN(c2ccccc2)c2ncc(-c3ccccc3)s2)cc1 | Active |  |
| Cc1ccc(-c2cnc(N(Cc3ccccc3)c3ccccc3)s2)cc1 | inactive |  |
| O=[N+]([O-])c1cccc(-c2cnc(N(Cc3ccccc3)c3ccccc3)s2)c1 | Active |  |
| Fc1ccc(-c2cnc(N(Cc3ccccc3)c3ccccc3)s2)cc1 | Active |  |
| O=[N+]([O-])c1ccc(-c2cnc(N(Cc3ccccc3)c3ccccc3)s2)cc1 | inactive |  |
| Fc1ncccc1-c1cnc(N(Cc2ccccc2)c2ccccc2)s1 | Active |  |
| CCOC(=O)c1ccc(-c2cnc(N(Cc3ccccc3)c3ccccc3)s2)cc1 | Active |  |
| Cc1ccccc1-c1cnc(N(Cc2ccccc2)c2ccccc2)s1 | inactive |  |

— ChEMBL document CHEMBL1759898, “Synthesis of 5-arylated N-arylthiazole-2-amines as potential skeletal muscle cell differentiation promoters” (Bioorg Med Chem Lett, 2011)
